The sample as a whole holds a higher share of hits than the screen did.
TLR4-MyD88 BLA – inhibitors of TLR4-MyD88 association in cells, primary screen, cell-based, HeLa CL3-4, BLA complementation, FRET ratio; 200,000 compounds, 0.18% hits; AID 861, 2007; inhibition, % at 8.4 µM; HeLa CL3-4 TLR4/MyD88 BLA complementation; Toll-like receptor 4 (Homo sapiens) + Myeloid differentiation primary response protein …; in the data active = inhibition above about 25%;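 also: 0% = vehicle and 100% = reference inhibitor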
Target sequence (O00206 whole entry, looked up): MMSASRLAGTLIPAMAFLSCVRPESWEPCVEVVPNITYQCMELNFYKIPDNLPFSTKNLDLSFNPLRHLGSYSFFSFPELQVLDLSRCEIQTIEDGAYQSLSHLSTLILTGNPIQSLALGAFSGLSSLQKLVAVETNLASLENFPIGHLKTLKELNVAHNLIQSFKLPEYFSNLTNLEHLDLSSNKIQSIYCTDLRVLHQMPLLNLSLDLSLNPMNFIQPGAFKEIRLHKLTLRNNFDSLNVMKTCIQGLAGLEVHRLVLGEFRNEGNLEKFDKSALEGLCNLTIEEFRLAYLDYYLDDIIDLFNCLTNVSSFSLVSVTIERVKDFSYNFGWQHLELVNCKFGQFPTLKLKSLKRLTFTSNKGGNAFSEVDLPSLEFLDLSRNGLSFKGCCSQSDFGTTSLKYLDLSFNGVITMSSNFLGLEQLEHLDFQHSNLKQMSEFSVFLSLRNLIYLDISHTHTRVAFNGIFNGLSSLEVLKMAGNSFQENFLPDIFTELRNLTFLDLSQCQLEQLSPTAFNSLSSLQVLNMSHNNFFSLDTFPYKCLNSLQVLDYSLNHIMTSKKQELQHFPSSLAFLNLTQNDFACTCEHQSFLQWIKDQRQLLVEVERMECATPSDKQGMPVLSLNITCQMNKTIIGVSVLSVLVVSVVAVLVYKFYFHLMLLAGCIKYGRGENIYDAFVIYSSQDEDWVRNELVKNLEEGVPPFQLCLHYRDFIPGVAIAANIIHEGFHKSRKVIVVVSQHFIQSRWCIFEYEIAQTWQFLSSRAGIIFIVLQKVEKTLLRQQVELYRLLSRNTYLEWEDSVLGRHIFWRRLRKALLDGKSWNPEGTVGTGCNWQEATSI
Target sequence (Q99836 whole entry, looked up): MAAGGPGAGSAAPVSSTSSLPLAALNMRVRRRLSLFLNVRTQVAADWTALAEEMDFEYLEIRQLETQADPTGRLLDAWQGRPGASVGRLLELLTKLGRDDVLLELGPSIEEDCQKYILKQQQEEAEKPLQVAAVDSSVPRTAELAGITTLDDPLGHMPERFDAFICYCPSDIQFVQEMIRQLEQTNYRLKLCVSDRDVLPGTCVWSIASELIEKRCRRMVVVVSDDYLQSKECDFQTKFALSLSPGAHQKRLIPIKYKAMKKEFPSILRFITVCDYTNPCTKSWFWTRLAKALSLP
NOD2 RIPK2 PPI – NOD2-RIPK2 binding disruptors in cells, primary screen, fluorescence, CHO cells, BLA complementation. CCF4 ratio. 360,000 compounds, 0.38% hits. inhibition, % at 4.98 µM. AID 624267, 2012; in the data active = inhibition above about 21%;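 also: 0% = vehicle only and 100% = reference blocker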
CHOP inh – inhibitors of CHOP promoter induction, primary screen, cell-based, unfolded protein response, luciferase reporter. AID 2732, 2010. CHO-K1 CHOP-promoter luciferase, tunicamycin-induced, 15-18 h. inhibition, % at 10 µM. 220,000 compounds, 3.8% hits;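 active = compounds that reduced the stress-induced luciferase reporter signal by more than about 70% of percent inhibition, limit read from the data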;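 also: 0% = tunicamycin plus vehicle and 100% = wells without tunicamycin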
TLR9-MyD88 inh – inhibitors of TLR9-MyD88 association in cells, primary screen, cell-based, CHO, BLA complementation, fluorescence. inhibition, % at 4.98 µM. Toll-like receptor 9 (Homo sapiens) + Myeloid differentiation primary response protein …. CCF4 FRET ratio. 340,000 compounds, 0.21% hits;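 active = inhibition above the mean over all tested compounds plus 3 SD, cut at about 21% in these data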;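 also: 0% = DMSO only wells and 100% = clavulanate BLA inhibitor control wells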
UPR CHOP act – activators of apoptotic CHOP UPR arm, primary screen, cell-based, CHO-CHOP luciferase reporter, luminescence, uHTS | activation, % at 10 µM | AID 449763, 2010 | UPR activation; percent of tunicamycin response over DMSO baseline | 330,000 compounds, 0.34% hits;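 active = at 10 µM dose, activation of 40% or more, normalized to positive control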;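 also: 100% = tunicamycin at 10 µg/mL and 0% = DMSO alone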
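System: CHO CHOP reporter cells. Amount: 500 cells per well. Buffer or medium: F12 medium, 10% FBS. Compound dosing: one dose, 10 µM in 0.5% DMSO. Incubation: 6 h compound exposure at 37 °C after overnight seeding. Technique: Steady-Glo luciferase luminescence. Benchmarks: tunicamycin and DMSO controls.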
XBP1 UPR activ – activators of adaptive XBP1 UPR arm, primary screen, cell-based, CHO-XBP1 luciferase reporter, luminescence, uHTS; activation, % at 20 µM; AID 463104, 2010; 330,000 compounds, 0.33% hits; IRE1-XBP1 UPR activation; percent of tunicamycin response, DMSO as zero;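 active = versus positive control, 20 µM dose yields 30% or more activation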;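 also: 100% = tunicamycin at 10 µg/mL and 0% = DMSO only wells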
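Assay system: IRE1-XBP1 luciferase reporter CHO line. Input: 1000 cells/well. Buffer or medium: F12 with 10% serum. Doses: 20 µM, 1% DMSO. Times: overnight seeding at 37 °C, 6 h compound treatment at 37 °C. Technique: Steady-Glo luciferase glow luminescence, 10 min after reagent addition.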
CHOP confirm – retest of CHOP induction inhibitors, confirmation, cell-based; 2,100 compounds, 45% hits; CHO-CHOP promoter luciferase reporter, tunicamycin-induced, luminescence; AID 504437, 2011; inhibition, % at 10 µM; shares compounds with CHOP inh;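 active = mean of three repeat readings of reporter signal inhibition above a set limit, cut at about 70% in these data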;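 also: 0% = tunicamycin plus vehicle and 100% = wells lacking tunicamycin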
The depositor's hits bear a star; nt = no result shown.

SMILES | TLR4-MyD88 BLA | NOD2 RIPK2 PPI | CHOP inh | TLR9-MyD88 inh | UPR CHOP act | XBP1 UPR activ | CHOP confirm
COc1cccc(NC(=O)CSc2nnc(-c3cc(C)n(-c4ccccc4)c3C)o2)c1 | 4.6 | 4.6 | 97.7* | 10.0 | -7.8 | -4.2 | 85.4*
COc1ccccc1NCC(O)COc1ccc(C(C)(C)C)cc1 (configuration not stated) | -12.3 | -1.7 | 105.1* | 5.2 | -0.7 | -1.1 | 120.0*
COc1ccc(C2CC(c3c(-c4ccccc4)c4cc(Cl)ccc4[nH]c3=O)=NN2S(C)(=O)=O)cc1OC (configuration not stated) | -11.8 | 6.7 | 107.7* | 1.1 | -2.6 | 4.6 | 125.0*
COc1ccc2c(c1)[nH]c(=O)c1sc3ccccc3c12 | 8.6 | -1.8 | 108.4* | -9.9 | 3.9 | 11.4 | 56.5
Cc1cnc(CNC(=O)c2ccc(OC3CCN(C(=O)C4CC4)CC3)cc2)cn1 | -10.4 | -12.6 | 43.4 | 2.7 | 0.4 | -3.4 | nt
Fc1cc(F)c2nc(Nc3nc4cc5c(cc4s3)OCO5)sc2c1 | -15.9 | -5.5 | 108.5* | -7.2 | nt | nt | 83.6*
CCCCn1nnnc1C(c1cc2ccccc2o1)N1CCCN(C(=O)OC(C)(C)C)CC1 (configuration not stated) | nt | -2.1 | nt | nt | nt | nt | nt
CCCC(C)C(=O)Nc1nc(C)c(-c2csc(Nc3ccccc3OC)n2)s1 (configuration not stated) | -10.2 | -12.3 | 34.5 | -1.6 | 1.6 | -2.1 | nt
Cc1cc(C)c(S(=O)(=O)ON2C(=O)c3ccccc3C2=O)cc1C | -12.3 | 3.8 | 108.2* | -5.3 | -0.1 | 1.6 | 86.9*
Cc1cc(C)c(C)c(S(=O)(=O)ON2C(=O)c3ccccc3C2=O)c1C | 8.4 | -8.1 | 101.4* | -4.0 | 13.7 | 0.3 | 108.0*
COc1ccc(C(CCN2CCOCC2)c2c(O)cc(OC)cc2OC)cc1 (configuration not stated) | nt | -6.0 | 10.4 | -4.9 | -1.7 | 2.9 | nt
Cc1cccc(N2CCN(C3=NC(=O)/C(=C\c4cn[nH]c4-c4ccccc4)S3)CC2)c1 | -2.6 | -8.7 | 102.0* | -1.3 | 5.6 | 3.8 | 57.3
CC1=CC(C)(C)N2C(=O)C3(SCC(=O)N3c3ccc(F)cc3)c3cc(C)cc1c32 (configuration not stated) | -2.5 | -2.9 | 107.5* | -5.8 | -1.2 | 1.6 | 111.7*
C=CCn1c(SCC(=O)Nc2ccc(-c3nc4ccc(C)cc4s3)cc2)nnc1-c1ccccc1 | -4.9 | -2.3 | 99.5* | 0.0 | nt | nt | 70.1*
CCOc1cc(/C=N/NC(=O)COc2cccc(C)c2)ccc1OC(=O)c1cccs1 | -0.8 | 0.3 | 106.2* | 2.1 | 3.8 | 7.9 | 94.2*
Nc1nc2c(ncn2[C@@H]2O[C@H](CNC(=O)[C@H](N)Cc3cncn3COCc3ccccc3)[C@@H](O)[C@H]2O)c(=O)[nH]1 | nt | 3.7 | nt | nt | nt | nt | nt
C[C@H](NC(=O)c1[nH]cnc1C(=O)Nc1ccc(Cl)cc1)C(=O)OC(C)(C)C | nt | -9.2 | 104.5* | -14.1 | 0.8 | -2.2 | 91.3*
COc1cc(/C=N\NC(=O)c2ccc(Cn3nc([N+](=O)[O-])c(Cl)c3C)o2)ccc1O | -3.7 | 0.5 | -18.0 | -5.6 | 1.3 | -0.9 | nt
N#Cc1c(-c2ccc(Cl)cc2)ccn2nc(CCC(=O)O)nc12 | -6.3 | -13.9 | -4.7 | 6.8 | -0.8 | -1.9 | nt
CCCNC(=O)C1(C)CCN1C(=O)Cc1ccc(C(C)C)cc1 (configuration not stated) | nt | -14.4 | nt | nt | nt | nt | nt
Cc1ccc(-c2noc(CSc3ccccc3)n2)cc1 | 0.4 | 2.0 | 62.1 | 8.2 | 2.0 | -1.4 | nt
O=C(Cc1cccc2ccccc12)NN=Cc1ccc2c(c1)CCC2 | nt | -12.9 | nt | -16.9 | nt | nt | nt
COc1ccccc1NC(=O)c1c(Nc2ccccc2F)sc(C(=O)Nc2cccc(Cl)c2)c1N | -6.8 | -6.7 | 108.3* | -2.3 | 4.8 | 3.1 | 62.6
O=C(Nc1cnn(Cc2ccc(F)cc2)c1)c1noc2c1CCCC2 | -2.6 | -4.7 | -1.4 | 5.6 | 5.5 | 3.6 | nt
Cn1cccc1/C=C1\SC(=O)N(CC(=O)Nc2ccc(Cl)cc2)C1=O | -13.3 | -3.3 | 100.7* | 4.5 | 0.9 | -5.0 | 0.9
SMILES | TLR4-MyD88 BLA | NOD2 RIPK2 PPI | CHOP inh | TLR9-MyD88 inh | UPR CHOP act | XBP1 UPR activ | CHOP confirm
CCCN1CCC(C)(C(=O)Nc2ccccc2Oc2ccccc2)C1 (configuration not stated) | nt | 3.3 | nt | nt | nt | nt | nt
CCOC(=O)Cc1csc(NC(=O)NC2(C(F)(F)F)Oc3ccc(Cl)cc3O2)n1 (configuration not stated) | 8.3 | 5.8 | 104.6* | -8.0 | 7.0 | 10.9 | 111.3*
CCOC(=O)c1ccc(NC(=O)c2nc[nH]c2C(=O)N[C@@H](C)C(=O)OC(C)(C)C)cc1 | nt | -1.2 | 97.5* | -4.0 | 0.9 | -3.4 | 103.8*
CCOc1ccc(C(=O)CN2C(=O)NC3(CCCc4ccccc43)C2=O)cc1 (configuration not stated) | nt | -11.0 | nt | -3.5 | nt | nt | nt
Oc1ccc(Br)cc1-c1cc(-c2ccccc2Cl)[nH]n1 | nt | 0.3 | -31.9 | -2.2 | 3.3 | 3.0 | nt
CC(=O)NC(C)(c1ccccc1)c1nc(-c2cccc3cccnc23)cs1 (configuration not stated) | nt | -5.7 | nt | nt | nt | nt | nt
COc1ccc(/C=C/C(=O)c2ccccc2)cc1COc1ccc(F)cc1 | 7.3 | -3.8 | 6.0 | -0.5 | 1.2 | 0.9 | nt
Cc1ccc(-c2cc(-c3ccc(Cl)cc3)c(C#N)c(N)n2)o1 | -27.4 | -5.8 | 97.9* | 4.8 | 0.2 | -1.7 | 5.0
CCOC(=O)c1sc(NC(=O)c2cc(-c3ccc(C)cc3)nc3ccccc23)c(C#N)c1C | 9.7 | 3.9 | 61.2 | -0.1 | -2.8 | 0.3 | nt
O=C(Nc1ccc([N+](=O)[O-])cc1)Nc1ccc(OC(F)F)c(Cl)c1 | 15.9 | -9.2 | 106.3* | 9.8 | nt | nt | 124.8*
CCOC(=O)c1ccc(NC(=O)c2nc[nH]c2C(=O)N[C@@H](CC(C)C)C(=O)OC(C)(C)C)cc1 | nt | -13.8 | 24.8 | 0.4 | 2.1 | 2.3 | nt
COc1ccccc1C(=O)Oc1cc(C)[nH]c(=O)c1[N+](=O)[O-] | 0.7 | -8.5 | -15.5 | 1.6 | 0.0 | 1.8 | nt
CC(C)C[C@@H]1CC2=C(C(=O)OC(C)(C)O2)[C@H](c2ccc(Cl)cc2)O1 | nt | -2.8 | nt | nt | nt | nt | nt
Cc1ccc(S(=O)(=O)Nc2ccc3[nH]ccc3c2)cc1 | nt | -3.6 | nt | 1.7 | 2.7 | -2.2 | nt
O=C1CCC(C(=O)N2CCc3c(Cl)cccc3C2)CN1CCCN1CCOCC1 (configuration not stated) | nt | -7.1 | nt | -9.0 | -0.6 | -2.2 | nt

High-throughput results: PubChem BioAssay, several laboratories
